# Laboratory results taken from ChEMBL document CHEMBL5356951, “Semisynthetic polymyxins with potent antibacterial activity and reduced kidney cell toxicity” (RSC Med Chem, 2023).
# Positions of bridges follow the written chain, without caps; N, C: chain ends. Non-standard residues stand in square brackets, D forms with d. Residues, ends and D or L forms follow the SMILES beside them. *: point of attachment. X1 = CC[C@H](C)CCCCC(=O)*; Dab = NCC[C@H](N)C(=O)O
# Assays:
# Acinetobacter baumannii [1] = test: Antibacterial activity against Acinetobacter baumannii 2018-006 assessed as bacterial growth inhibition by broth microdilution assay; type: functional
# In short: (§1)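 Broth microdilution MIC. Strains grown overnight on blood agar at 37 °C, colonies suspended in TSB and grown to OD600 0.5. Compounds dissolved in DMSO (6.4 mg mL−1 stock), diluted serially in CAMHB (12.5 μg mL−1 Mg2+, 20 μg mL−1 Ca2+) on polypropylene plates. Final inoculum 10^6 CFU mL−1, 37 °C under gas-permeable membrane. MIC is the lowest concentration with no visible growth, consistent across at least triplicate experiments.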
# Klebsiella pneumoniae [2] = test: Antibacterial activity against Klebsiella pneumoniae JS-123 assessed as bacterial growth inhibition by broth microdilution assay; type: functional
# In short: (§2)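 Broth microdilution. Bacteria from glycerol stocks were grown overnight on blood agar at 37 °C, then colonies were suspended in TSB and grown to OD600 0.5. Compounds were dissolved in DMSO at 6.4 mg mL−1 (stock) and serially diluted in CAMHB (Mg2+ 12.5, Ca2+ 20 μg mL−1) in polypropylene plates. Inoculum was 10^6 CFU mL−1 final, incubated at 37 °C. MIC = lowest concentration without visible growth; values consistent across at least triplicate experiments.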
# Pseudomonas aeruginosa [3] = test: Antibacterial activity against Pseudomonas aeruginosa NRZ 03961 assessed as bacterial growth inhibition by broth microdilution assay; type: functional; in short: as §2
# Pseudomonas aeruginosa [4] = test: Antibacterial activity against Pseudomonas aeruginosa NRZ 08418 assessed as bacterial growth inhibition by broth microdilution assay; type: functional; in short: as §2
# Acinetobacter baumannii [5] = test: Antibacterial activity against Acinetobacter baumannii ATCC 17978 assessed as bacterial growth inhibition by broth microdilution assay; type: functional; in short: as §1
# Escherichia coli [6] = test: Antibacterial activity against Escherichia coli 1313 assessed as bacterial growth inhibition by broth microdilution assay; type: functional; in short: as §2
# Escherichia coli [7] = test: Antibacterial activity against Escherichia coli ATCC 25922 assessed as bacterial growth inhibition by broth microdilution assay; type: functional; in short: as §2
# [8] = Cytotoxicity against human ciPTEC cells assessed as reduction in cell viability at 250 uM incubated for 24 hrs by PrestoBlue reagent based fluorescence assay; type: toxicity
# In short: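 Differentiated ciPTEC-14.4 (conditionally immortalized) cells were washed with HBSS and then exposed to 250 μM compound in serum-free supplemented DMEM/F-12 for 24 h at 37 °C. After an HBSS wash, cells were incubated with 10% PrestoBlue in HBSS at 37 °C in the dark. Fluorescence was read at ex 530/em 590 nm, background-corrected, and expressed relative to medium-only cells; triplicates.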
# Acinetobacter baumannii [9] = test: Antibacterial activity against multidrug-resistant Acinetobacter baumannii assessed as bacterial growth inhibition by broth microdilution assay; type: functional; in short: as §1
# Klebsiella pneumoniae [10] = test: Antibacterial activity against Klebsiella pneumoniae NCTC 13443 assessed as bacterial growth inhibition by broth microdilution assay; type: functional; in short: as §2
# Escherichia coli [11] = test: Antibacterial activity against multidrug-resistant Escherichia coli NCTC 13846 assessed as bacterial growth inhibition by broth microdilution assay; type: functional; in short: as §1
# Pseudomonas aeruginosa [12] = test: Antibacterial activity against Pseudomonas aeruginosa ATCC 27853 assessed as bacterial growth inhibition by broth microdilution assay; type: functional; in short: as §2
# Klebsiella pneumoniae [13] = test: Antibacterial activity against Klebsiella pneumoniae ATCC 13883 assessed as bacterial growth inhibition by broth microdilution assay; type: functional; in short: as §2
# Acinetobacter baumannii [14] = test: Antibacterial activity against Acinetobacter baumannii ATCC 19606 assessed as bacterial growth inhibition by broth microdilution assay; type: functional; in short: as §1
# Escherichia coli [15] = test: Synergistic antibacterial activity against polymyxin-resistant Escherichia coli assessed as fractional inhibitory concentration index incubated for 18 hrs in presence of novobiocin by checkerboard assay; type: functional
# In short: (§3)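 8 × 8 checkerboard (64 combinations, each in triplicate) against E. coli EQAS mcr-2, grown to OD600 0.5 in TSB after overnight blood agar culture. Antibiotic and synergist serially diluted in CAMHB (12.5 μg mL−1 Mg2+, 20 μg mL−1 Ca2+), inoculum 10^6 CFU mL−1, 37 °C for 18 h. OD600 normalized to growth and no-growth controls. FICi calculated from minimal synergistic concentrations and single-agent MICs; ≤0.5 taken as synergy.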
# [16] = Cytotoxicity against human ciPTEC cells assessed as reduction in cell viability incubated for 24 hrs by PrestoBlue reagent based fluorescence assay; type: toxicity; details: read-out: TC50
# In short: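 ciPTEC-14.4 cells, differentiated, were treated for 24 h at 37 °C with compound at 100, 250, 500 or 1000 μM in serum-free DMEM/F-12 with insulin, transferrin, selenium, hydrocortisone, EGF and triiodothyronine. Viability was measured with 10% PrestoBlue in HBSS (fluorescence ex 530/em 590 nm), corrected for reagent background and normalized to untreated, medium-only control.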
# Escherichia coli [17] = test: Synergistic antibacterial activity against polymyxin-resistant Escherichia coli assessed as fractional inhibitory concentration index incubated for 18 hrs in presence of erythromycin by checkerboard assay; type: functional; in short: as §3
# Escherichia coli [18] = test: Synergistic antibacterial activity against polymyxin-resistant Escherichia coli assessed as fractional inhibitory concentration index incubated for 18 hrs in presence of rifampicin by checkerboard assay; type: functional; in short: as §3
structure (smiles),measurement,setting,value
CC(C)C[C@@H]1NC(=O)[C@@H](Cc2ccccc2)NC(=O)[C@H](CCN)NC(=O)[C@@H](NC(=O)[C@H](CCN)NC(=O)[C@@H](NC(=O)[C@H](N)CSSCCC2CCCCC2)[C@@H](C)O)CCNC(=O)[C@H]([C@@H](C)O)NC(=O)[C@H](CCN)NC(=O)[C@H](CCN)NC1=O,MIC,Acinetobacter baumannii [1],0.5 µg/mL
same,MIC,Klebsiella pneumoniae [2],2 µg/mL
same,MIC,Pseudomonas aeruginosa [3],4 µg/mL
same,MIC,Pseudomonas aeruginosa [4],4 µg/mL
same,MIC,Acinetobacter baumannii [5],1 µg/mL
same,MIC,Escherichia coli [6],2 µg/mL
same,MIC,Escherichia coli [7],1 µg/mL
same,Activity,[8],> 50%
same,MIC,Acinetobacter baumannii [9],1 µg/mL
same,MIC,Klebsiella pneumoniae [10],2 µg/mL
same,MIC,Escherichia coli [11],8 µg/mL
same,MIC,Pseudomonas aeruginosa [12],2 µg/mL
same,MIC,Klebsiella pneumoniae [13],1 µg/mL
same,MIC,Acinetobacter baumannii [14],0.5 µg/mL
CC(C)C[C@@H]1NC(=O)[C@@H](Cc2ccccc2)NC(=O)[C@H](CCN)NC(=O)[C@@H](NC(=O)[C@H](CCN)NC(=O)[C@@H](NC(=O)[C@H](N)CSSCc2cccc(Cl)c2)[C@@H](C)O)CCNC(=O)[C@H]([C@@H](C)O)NC(=O)[C@H](CCN)NC(=O)[C@H](CCN)NC1=O,MIC,Acinetobacter baumannii [1],2 µg/mL
same,MIC,Klebsiella pneumoniae [2],0.25 µg/mL
same,MIC,Pseudomonas aeruginosa [3],1 µg/mL
same,MIC,Pseudomonas aeruginosa [4],2 µg/mL
same,MIC,Acinetobacter baumannii [5],1 µg/mL
same,MIC,Escherichia coli [6],0.125 µg/mL
same,MIC,Escherichia coli [7],1 µg/mL
same,Activity,[8],> 50%
same,MIC,Acinetobacter baumannii [9],4 µg/mL
same,MIC,Klebsiella pneumoniae [10],0.25 µg/mL
same,MIC,Escherichia coli [11],4 µg/mL
same,MIC,Pseudomonas aeruginosa [12],4 µg/mL
same,MIC,Klebsiella pneumoniae [13],0.5 µg/mL
same,MIC,Acinetobacter baumannii [14],1 µg/mL
CC(C)CCSSC[C@@H](N)C(=O)N[C@H](C(=O)N[C@@H](CCN)C(=O)N[C@H]1CCNC(=O)[C@H]([C@@H](C)O)NC(=O)[C@H](CCN)NC(=O)[C@H](CCN)NC(=O)[C@H](CC(C)C)NC(=O)[C@@H](Cc2ccccc2)NC(=O)[C@H](CCN)NC1=O)[C@@H](C)O,MIC,Acinetobacter baumannii [1],0.5 µg/mL
same,MIC,Klebsiella pneumoniae [2],0.25 µg/mL
same,MIC,Pseudomonas aeruginosa [3],2 µg/mL
same,MIC,Pseudomonas aeruginosa [4],1 µg/mL
same,MIC,Acinetobacter baumannii [5],1 µg/mL
same,MIC,Escherichia coli [6],≤ 0.125 µg/mL
same,MIC,Escherichia coli [7],1 µg/mL
same,Activity,[8],> 50%
same,MIC,Acinetobacter baumannii [9],1 µg/mL
same,MIC,Klebsiella pneumoniae [10],0.5 µg/mL
same,MIC,Escherichia coli [11],8 µg/mL
same,MIC,Pseudomonas aeruginosa [12],1 µg/mL
same,MIC,Klebsiella pneumoniae [13],0.5 µg/mL
same,MIC,Acinetobacter baumannii [14],0.5 µg/mL
CC(C)CCSSC[C@@H](N)C(=O)N[C@H](C(=O)N[C@@H](CN)C(=O)N[C@H]1CCNC(=O)[C@H]([C@@H](C)O)NC(=O)[C@H](CCN)NC(=O)[C@H](CCN)NC(=O)[C@H](CC(C)C)NC(=O)[C@@H](Cc2ccccc2)NC(=O)[C@H](CCN)NC1=O)[C@@H](C)O,fractional inhibitory concentration index (FICI),Escherichia coli [15],0.19
same,MIC,Acinetobacter baumannii [1],0.25 µg/mL
same,MIC,Klebsiella pneumoniae [2],0.25 µg/mL
same,MIC,Pseudomonas aeruginosa [3],1 µg/mL
same,CC50 at 24 h,[16],130 µM
same,MIC,Pseudomonas aeruginosa [4],1 µg/mL
same,MIC,Acinetobacter baumannii [5],0.25 µg/mL
same,MIC,Escherichia coli [6],≤ 0.125 µg/mL
same,fractional inhibitory concentration index (FICI),Escherichia coli [17],0.27
same,fractional inhibitory concentration index (FICI),Escherichia coli [18],0.14
same,MIC,Escherichia coli [7],1 µg/mL
same,MIC,Acinetobacter baumannii [9],0.25 µg/mL
same,MIC,Klebsiella pneumoniae [10],0.25 µg/mL
same,MIC,Escherichia coli [11],4 µg/mL
same,MIC,Pseudomonas aeruginosa [12],1 µg/mL
same,MIC,Klebsiella pneumoniae [13],0.25 µg/mL
same,MIC,Acinetobacter baumannii [14],0.25 µg/mL
CC[C@H](C)CCCCC(=O)N[C@@H](CCN)C(=O)N[C@H](C(=O)N[C@@H](CCN)C(=O)N[C@H]1CCNC(=O)[C@H]([C@@H](C)O)NC(=O)[C@H](CCN)NC(=O)[C@H](CCN)NC(=O)[C@H](CC(C)C)NC(=O)[C@@H](Cc2ccccc2)NC(=O)[C@H](CCN)NC1=O)[C@@H](C)O (X1-[Dab]T[Dab][Dab][Dab][dF]L[Dab][Dab]T; lactam 4-C),MIC,Acinetobacter baumannii [1],0.125 µg/mL
same,MIC,Klebsiella pneumoniae [2],0.25 µg/mL
same,MIC,Pseudomonas aeruginosa [3],1 µg/mL
same,CC50 at 24 h,[16],1480 µM
same,MIC,Pseudomonas aeruginosa [4],1 µg/mL
same,MIC,Acinetobacter baumannii [5],0.25 µg/mL
same,MIC,Escherichia coli [6],0.125 µg/mL
same,MIC,Escherichia coli [7],1 µg/mL
same,Activity,[8],85%
same,MIC,Acinetobacter baumannii [9],0.5 µg/mL
same,MIC,Klebsiella pneumoniae [10],0.5 µg/mL
same,MIC,Escherichia coli [11],4 µg/mL
same,MIC,Pseudomonas aeruginosa [12],1 µg/mL
same,MIC,Klebsiella pneumoniae [13],0.25 µg/mL
same,MIC,Acinetobacter baumannii [14],0.25 µg/mL
